Source: ChEMBL document CHEMBL1128448, “Synthesis and antifungal activity of new azole derivatives containing an N-acylmorpholine ring” (1995)
Values after ≈ are worked out from the molar mass of the structure shown.

Assays:
Candida albicans [1] = assay: In vitro evaluation of minimum inhibitory concentration against Candida albicans 76; format: functional
Outline: (§1)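 Stocks are 800 μg/mL in 50% ethanol. Each plate gets 10 μL of inoculum at 10^5 cfu/mL. Incubation at 25 °C, 48 h for yeasts and 120 h for dermatophytes and molds. Organisms are ATCC strains or clinical isolates.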

Candida albicans [2] = assay: In vivo evaluation of minimum inhibitory concentration against Candida albicans 60; format: functional
Outline: (§2)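 Broth macrodilution MIC following NCCLS M27-P, in RPMI-1640 buffered with 0.165 M MOPS. Fluconazole was dissolved in water and other drugs in DMSO. C. parapsilosis ATCC 22019 served as the reference strain in every run. MIC was the lowest concentration giving turbidity at or below the 80% inhibition standard.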

Mus sp. [3] = assay: In vivo evaluation of % survival rate after peroral administration on 3rd day at dose 1 mg/kg; format: functional; conditions: route oral, 1 mg/kg
Mus sp. [4] = assay: In vivo evaluation of % survival rate after peroral administration on 5th day at dose 1 mg/kg; format: functional; conditions: route oral, 1 mg/kg
Mus sp. [5] = assay: In vivo evaluation of % survival rate after peroral administration on 7th day at dose 1 mg/kg; format: functional; conditions: route oral, 1 mg/kg
Mus sp. [6] = assay: In vivo evaluation of % survival rate after peroral administration on 9th day at dose 1 mg/kg; format: functional; conditions: route oral, 1 mg/kg
Rattus norvegicus [7] = assay: In vivo evaluation of antifungal activity against vaginal candidosis in rat at dose 0.25 mg/kg on 10th day; format: functional
Outline: (§3)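 Groups of 10 female Wistar rats given estradiol 25 mg/kg sc on day -5, infected intravaginally with C. albicans by sterile swab on day 0; infection confirmed on day 3 by swab culture (TSB, then Sabouraud agar). Oral dosing once daily on days 3, 4, 5; vehicle controls. Vaginal swabs cultured on days 10 and 15; read-out % cured (culture-negative).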

Rattus norvegicus [8] = assay: In vivo evaluation of antifungal activity against vaginal candidosis in rat at dose 0.5 mg/kg on 10th day; format: functional
Outline: (§4)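 Female Wistar rats, 10 per group, received estradiol 25 mg/kg sc on day -5. On day 0 they were infected intravaginally with C. albicans by sterile swab. Infection was confirmed on day 3 by culturing the swab in TSB and then on Sabouraud agar. Oral dosing was once daily on days 3, 4 and 5; controls got vehicle only. Vaginal swabs taken on days 10 and 15 were cultured and read the next day.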

Rattus norvegicus [9] = assay: In vivo evaluation of antifungal activity against vaginal candidosis in rat at dose 0.5 mg/kg on 15th day; format: functional; outline: as §4
Kluyveromyces marxianus = assay: In vitro evaluation of minimum inhibitory concentration against Candida pseudotropicalis 13; format: functional; outline: as §1
Rattus norvegicus [10] = assay: In vivo evaluation of antifungal activity against vaginal candidosis in rat at dose 0.25 mg/kg on 15th day; format: functional; outline: as §3
Aspergillus fumigatus [11] = assay: In vivo evaluation of minimum inhibitory concentration against Aspergillus fumigatus 33; format: functional; conditions: in the assay text read “In vitro” for “In vivo”
Outline: (§5)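 Agar dilution MIC. Inocula were 10^5 cfu/mL; 10 µL was spotted onto Kimmig's agar with 0.5% glycerol containing twofold drug dilutions (80 to 0.025 µg/mL). Drug stocks were 800 µg/mL in 50% ethanol. Plates were incubated at 25 °C, 48 h for yeasts and 120 h for molds and dermatophytes.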

Aspergillus niger = assay: In vitro evaluation of minimum inhibitory concentration against Aspergillus niger 18; format: functional; conditions: Aspergillus niger; read-out: MIC; outline: as §1
Candida albicans [12] = assay: In vivo evaluation of minimum inhibitory concentration against Candida albicans 406; format: functional; conditions: Candida albicans; read-out: MIC; outline: as §2
[13] = tested on: Meyerozyma guilliermondii; assay: In vitro evaluation of minimum inhibitory concentration against Candida guilliermondii 26; format: functional; conditions: Meyerozyma guilliermondii; read-out: MIC; outline: as §1
Pichia kudriavzevii = assay: In vitro evaluation of minimum inhibitory concentration against Candida krusei 70; format: functional; conditions: Pichia kudriavzevii; read-out: MIC; outline: as §1
Candida parapsilosis = assay: In vitro evaluation of minimum inhibitory concentration against Candida parapsilosis 61; format: functional; conditions: Lodderomyces parapsilosis; read-out: MIC; outline: as §1
Candida tropicalis = assay: In vitro evaluation of minimum inhibitory concentration against Candida tropicalis 2.11; format: functional; conditions: Candida tropicalis; read-out: MIC; outline: as §1
Mus sp. [14] = assay: In vivo evaluation of % survival rate after peroral administration on 3rd day at dose 2.5 mg/kg; format: functional; conditions: Mus sp., po
Mus sp. [15] = assay: In vivo evaluation of % survival rate after peroral administration on 5th day at dose 2.5 mg/kg; format: functional; conditions: Mus sp., po
Mus sp. [16] = assay: In vivo evaluation of % survival rate after peroral administration on 7th day at dose 2.5 mg/kg; format: functional; conditions: Mus sp., po
Mus sp. [17] = assay: In vivo evaluation of % survival rate after peroral administration on 9th day at dose 2.5 mg/kg; format: functional; conditions: Mus sp., po
Microsporum canis = assay: In vitro evaluation of minimum inhibitory concentration against Microsporum canis 47; format: functional; conditions: Microsporum canis; read-out: MIC; outline: as §1
Nannizzia gypsea = assay: In vitro evaluation of minimum inhibitory concentration against Microsporum gypseum 22; format: functional; conditions: Nannizzia gypsea; read-out: MIC; outline: as §1
Nakaseomyces glabratus = assay: In vitro evaluation of minimum inhibitory concentration against Torulopsis glabrata 78; format: functional; conditions: Nakaseomyces glabratus; read-out: MIC; outline: as §1
Trichophyton benhamiae = assay: In vitro evaluation of minimum inhibitory concentration against Trichophyton mentagrophytes 23; format: functional, Arthroderma benhamiae; conditions: Trichophyton benhamiae; read-out: MIC; outline: as §1
Trichophyton rubrum = assay: In vitro evaluation of minimum inhibitory concentration against Trichophyton rubrum 90; format: functional; conditions: Trichophyton rubrum; read-out: MIC; outline: as §1
Rhodotorula mucilaginosa = assay: In vitro evaluation of minimum inhibitory concentration against Rhodotorula rubra 16; format: functional; conditions: Rhodotorula mucilaginosa; read-out: MIC; outline: as §1
Aspergillus flavus = assay: In vitro evaluation of minimum inhibitory concentration against Aspergillus flavus 19; format: functional; conditions: Aspergillus flavus; read-out: MIC; outline: as §1
Aspergillus fumigatus [18] = assay: In vitro evaluation of minimum inhibitory concentration against Aspergillus fumigatus 33; format: functional; conditions: Aspergillus fumigatus; read-out: MIC; outline: as §1
Candida albicans [19] = assay: In vivo evaluation of minimum inhibitory concentration against Candida albicans 76; format: functional; outline: as §2
[20] = tested on: Meyerozyma guilliermondii; assay: In vivo evaluation of minimum inhibitory concentration against Candida guilliermondii 26; format: functional; conditions: in the assay text read “In vitro” for “In vivo”; outline: as §5
[21] = Candida albicans, read-out: MIC
[22] = Kluyveromyces marxianus, read-out: MIC

Row | Structure (SMILES) | MIC (Aspergillus niger) [mg/L] | MIC [13] [mg/L] | MIC (Pichia kudriavzevii) [mg/L] | MIC (Candida parapsilosis) [mg/L] | survival at 2.5 mg/kg (Mus sp. [14]) [%] | survival at 2.5 mg/kg (Mus sp. [15]) [%] | survival at 2.5 mg/kg (Mus sp. [16]) [%] | survival at 2.5 mg/kg (Mus sp. [17]) [%] | MIC (Microsporum canis) [mg/L] | MIC (Nannizzia gypsea) [mg/L] | MIC (Nakaseomyces glabratus) [mg/L] | MIC (Trichophyton benhamiae) [mg/L] | MIC (Trichophyton rubrum) [mg/L] | MIC (Rhodotorula mucilaginosa) [mg/L] | MIC (Kluyveromyces marxianus; [22]) [mg/L] | MIC (Aspergillus flavus) [mg/L] | MIC (Aspergillus fumigatus [18]) [mg/L] | MIC (Candida albicans [19]) [mg/L] | also measured
1 | C[C@H]1N(C(=O)c2ccc(C(F)(F)F)cc2)CC(=O)O[C@@]1(Cn1cncn1)c1ccc(F)cc1F | – | – | – | – | – | – | – | – | – | – | – | – | – | – | – | – | – | – | MIC (Candida albicans [1]): 80 mg/L (≈ 167 µM); MIC (Candida albicans [2]): 40 mg/L (≈ 83.3 µM); Survival (Mus sp. [3]): 100%; Survival (Mus sp. [4]): 100%; Survival (Mus sp. [5]): 90%; Survival (Mus sp. [6]): 10%; Cure rate (Rattus norvegicus [7]): 10%; Cure rate (Rattus norvegicus [8]): 90%; Cure rate (Rattus norvegicus [9]): 90%; MIC (Kluyveromyces marxianus): 80 mg/L (≈ 167 µM); Cure rate (Rattus norvegicus [10]): 0%
2 | C[C@H]1N(C(=O)c2ccc(C(F)(F)F)cc2)CC(=O)O[C@@]1(Cn1cncn1)c1ccc(C(F)(F)F)cc1 (racemic) | > 80 | > 80 | > 80 | > 80 | 20 | 20 | 10 | 10 | > 80 | > 80 | > 80 | > 80 | > 80 | > 80 | 80 (≈ 156 µM) | > 80 | – | – | MIC (Aspergillus fumigatus [11]): > 80 mg/L; MIC (Candida albicans [1]; [21]): > 80 mg/L; MIC (Candida albicans [12]): > 80 mg/L; MIC (Candida albicans [2]; [21]): > 80 mg/L; MIC (Candida tropicalis): > 80 mg/L
3 | C[C@H]1N(C(=O)c2ccc(OCC(F)(F)F)cc2)CC(=O)O[C@@]1(Cn1cncn1)c1ccc(F)cc1F (racemic) | > 80 | – | > 80 | > 80 | 100 | 100 | 100 | 70 | > 80 | > 80 | > 80 | > 80 | > 80 | > 40 | 40 (≈ 78.4 µM) | > 80 | > 80 | 80 (≈ 157 µM) | MIC [20]: > 80 mg/L
4 | C[C@H]1N(C(=O)c2ccc(OC(F)(F)F)cc2)CC(=O)O[C@@]1(Cn1cncn1)c1ccc(F)cc1F (racemic) | > 80 | > 80 | > 80 | > 80 | 100 | 100 | 100 | 90 | > 80 | > 80 | > 80 | > 80 | > 80 | > 40 | 40 (≈ 80.6 µM) | > 80 | > 80 | 80 (≈ 161 µM) | –
